The test system of one assay is axon. The following applies: cited from earlier work.
The subject of assay [1] is neuropilin-1. To be noted: cited from earlier work.
In assay [2] the target is T1, neuropilin-1 (Homo sapiens, UniProt O14786).
T1 sequence (O14786 273-586 limits assumed): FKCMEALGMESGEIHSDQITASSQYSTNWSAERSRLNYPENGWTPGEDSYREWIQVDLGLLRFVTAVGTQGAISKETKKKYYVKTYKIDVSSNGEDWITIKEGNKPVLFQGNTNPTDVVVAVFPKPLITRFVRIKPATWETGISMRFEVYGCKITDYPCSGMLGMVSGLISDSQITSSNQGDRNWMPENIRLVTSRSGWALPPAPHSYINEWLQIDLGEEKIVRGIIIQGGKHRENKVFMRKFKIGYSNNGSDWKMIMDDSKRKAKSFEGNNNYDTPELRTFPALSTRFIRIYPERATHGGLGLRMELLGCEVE
Type of assay: binding.

Assay [3] has as its target Neuropilin-1 (Homo sapiens) (UniProt O14786). The assay can be described thus: SPR. To be noted: cited from earlier work.
A further assay concerns the target T2, neuropilin-2 (Homo sapiens, UniProt O60462).
T2 sequence (O60462 276-595 limits assumed): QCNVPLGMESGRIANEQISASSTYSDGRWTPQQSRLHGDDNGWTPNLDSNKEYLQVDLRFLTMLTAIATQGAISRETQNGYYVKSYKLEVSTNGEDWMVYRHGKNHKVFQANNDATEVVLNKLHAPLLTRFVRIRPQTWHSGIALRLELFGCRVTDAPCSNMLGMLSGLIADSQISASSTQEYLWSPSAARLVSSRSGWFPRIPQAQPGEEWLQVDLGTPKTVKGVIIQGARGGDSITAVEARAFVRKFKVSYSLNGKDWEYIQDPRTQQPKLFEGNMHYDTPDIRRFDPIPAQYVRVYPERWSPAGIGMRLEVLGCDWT
The assay can be described thus: Sedimentation velocity analytical ultracentrifugation with neuropilin-2. The format is binding. The gist of the method:
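Sedimentation velocity was run at 4°C and 40,000 rpm in 10 mM Tris pH 7.5, 150 mM NaCl, 1 mM sodium azide. Human neuropilin-2 b1b2 was held at 8 μM. The oxidised dimeric C-terminal Sema3F peptide was added at 2.5X molar excess. Absorbance was read at 280 nm. Sedimentation coefficient distributions (0.1–6 s) were fit to numerical Lamm equation solutions, using calculated buffer density, viscosity and partial specific volumes.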

The test system of another assay is furin. Nature of the assay: Furin processing of Sema3F C-terminus. The format is cell-based. To be noted: C-terminal Hgh fusion, western blot. The gist of the method: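 The C-terminal neuropilin-binding region of human Sema3F (residues 605-785) was fused to human growth hormone. Cells were kept in α-MEM with 5% FBS, moved at 80% confluence to serum-free Hybridoma-SFM, and PEI-transfected with 1 μg DNA/mL at a 3:1 PEI:DNA ratio. Hosts were CHO, furin-deficient FD11, furin-overexpressing CHO, and COS-7 with or without furin inhibitors. Media were western-blotted with anti-Hgh polyclonal (1:10,000) and HRP anti-rabbit (1:20,000) antibodies, then chemiluminescence.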
For orientation: A western blot detects proteins with antibodies after separation by electrophoresis.

Assay [4] has as its target core ligand binding region (b1b2) of human neuropilin-1 (human) (UniProt O14786). The assay can be described thus: plate-based inhibition assay.
The target is the same in assay [5]. Nature of the assay: plate-based inhibition assay. The source holds these as a separate data set.
In assay [6] the target is T3, core ligand binding region (b1b2) of human neuropilin-2 (human, UniProt O60462 277-592).
T3 sequence (looked up): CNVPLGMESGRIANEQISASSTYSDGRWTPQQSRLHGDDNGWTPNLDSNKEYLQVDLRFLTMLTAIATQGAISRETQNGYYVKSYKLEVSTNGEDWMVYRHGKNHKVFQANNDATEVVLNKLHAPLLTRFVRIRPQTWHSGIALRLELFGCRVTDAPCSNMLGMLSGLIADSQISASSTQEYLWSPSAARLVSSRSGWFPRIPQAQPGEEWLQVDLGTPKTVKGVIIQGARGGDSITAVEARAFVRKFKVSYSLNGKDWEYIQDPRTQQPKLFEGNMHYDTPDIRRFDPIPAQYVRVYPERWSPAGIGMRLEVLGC
The assay can be described thus: AUC.

Like-named read-outs stand apart in the source and are kept apart here. Where a SMILES comes first, the peptide text is derived from it. Where no end group is shown, it is not given here. Some results are limits rather than exact numbers.

Chain of core ligand binding region (b1b2) of human neuropilin-1 (human) (O14786 22-923): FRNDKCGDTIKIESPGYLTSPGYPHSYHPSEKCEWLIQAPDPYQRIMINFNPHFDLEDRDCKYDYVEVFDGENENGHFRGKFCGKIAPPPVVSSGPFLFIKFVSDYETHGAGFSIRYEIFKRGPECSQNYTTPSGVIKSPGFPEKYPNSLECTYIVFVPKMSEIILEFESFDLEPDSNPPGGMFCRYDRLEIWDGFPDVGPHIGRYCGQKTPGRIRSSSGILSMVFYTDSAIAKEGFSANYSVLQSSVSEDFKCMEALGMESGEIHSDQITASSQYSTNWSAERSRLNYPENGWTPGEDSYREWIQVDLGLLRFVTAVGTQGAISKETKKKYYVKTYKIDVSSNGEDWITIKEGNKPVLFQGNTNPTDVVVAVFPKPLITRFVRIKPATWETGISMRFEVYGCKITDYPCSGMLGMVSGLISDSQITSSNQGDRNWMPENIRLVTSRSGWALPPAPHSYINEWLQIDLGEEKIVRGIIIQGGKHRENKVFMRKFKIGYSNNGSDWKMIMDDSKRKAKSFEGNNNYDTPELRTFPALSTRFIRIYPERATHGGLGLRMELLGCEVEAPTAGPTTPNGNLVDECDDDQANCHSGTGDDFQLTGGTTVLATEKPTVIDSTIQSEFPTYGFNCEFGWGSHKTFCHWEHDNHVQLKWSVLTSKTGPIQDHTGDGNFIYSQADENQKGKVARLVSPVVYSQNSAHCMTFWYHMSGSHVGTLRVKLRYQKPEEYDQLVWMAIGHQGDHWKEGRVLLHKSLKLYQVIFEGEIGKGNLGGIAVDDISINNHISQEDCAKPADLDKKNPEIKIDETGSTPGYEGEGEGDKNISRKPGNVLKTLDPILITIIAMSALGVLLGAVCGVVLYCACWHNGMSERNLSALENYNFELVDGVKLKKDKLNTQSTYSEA
Chain of Neuropilin-1 (Homo sapiens) (O14786 22-923): as above

Regarding VEGF, in the assay with axon, the “effect on semaphorin mediated growth cone collapse” value was “directly antagonize semaphorin mediated growth cone collapse”. In addition, the “increase in apparent affinity of VEGF with four fold higher neuropilin density” value with neuropilin-1 [1] is on record as “twenty”.
As a reminder, the IC50 is the midpoint of a concentration-inhibition curve. Read a high IC50 as a need for much substance. `CC(C)C[C@H](NC(=O)[C@H](Cc1c[nH]c2ccccc12)NC(=O)[C@@H](NC(=O)[C@H](C)N)[C@@H](C)O)C(=O)N1CCC[C@H]1C(=O)N1CCC[C@H]1C(=O)N[C@@H](CCCNC(=N)N)C(=O)O` [ATWLPPR] (H-ATWLPPR-OH) gave a half-maximal inhibitory concentration (IC50) against neuropilin-1 [2] of 10500 ± 2000 nM.
In general, Kd refers to the concentration at which binding is half-saturated. As for VEGF (from UniProt P15692), the equilibrium dissociation constant (Kd) in assay [3] was 2000 nM.
In the case of “GLIHQYCQGYWRHVPPSPREAPGAPRSPEPDQKKPRNRRHHPPDT (disulfide (positions not given here)) [C-Sema]”, the “% of species, peak a” value on neuropilin-2 (neuropilin-2 8 μM + C-Sema 2.5X molar excess, free C-Sema) is given as 32%. At neuropilin-2 (neuropilin-2 8 μM + C-Sema 2.5X molar excess, free C-Sema (expected 10.7 kDa)), the “c(M), peak a” value is recorded as 11.1 ± 0.6 kDa. On neuropilin-2 (neuropilin-2 8 μM + C-Sema 2.5X molar excess, neuropilin-2 dimer), the “% of species, peak c” value is 4%. Moreover, the “% of species, peak b” value on neuropilin-2 (neuropilin-2 8 μM + C-Sema 2.5X molar excess, neuropilin-2 monomer) turned out to be 58%. For the same molecule, the “interaction with neuropilin-2 by sedimentation velocity” value on neuropilin-2 (neuropilin-2 8 μM, peptide 2.5X molar excess) was “no significant interaction with neuropilin-2”.

B1: Neuropilin-2: core ligand binding region (b1b2) of human neuropilin-2 (protein)
chain: T3 sequence (looked up)
Turning to B1, the “% of species, peak b” value with neuropilin-2 (neuropilin-2 alone, 8 μM, dimer) turned out to be 3%. Also, the “c(M), peak b” value with neuropilin-2 (neuropilin-2 alone, 8 μM, dimer (expected 76.8 kDa)) stood at 74.3 ± 3.0 kDa. Also, the “s20,w, peak b” value with neuropilin-2 (neuropilin-2 alone, 8 μM, dimer, 4°C, 10 mM Tris pH 7.5, 150 mM NaCl) was determined as 4.73 S. In the assay with neuropilin-2 (neuropilin-2 alone, 8 μM, monomer), the “% of species, peak a” value is 97%. Also, the “c(M), peak a” value is 37.9 ± 1.9 kDa with neuropilin-2 (neuropilin-2 alone, 8 μM, monomer (expected 38.4 kDa)) and 37.9 kDa with neuropilin-2 (neuropilin-2 alone, 8 μM, monomer (expected 38.4 kDa), listed as neuropilin-2). Further, the “s20,w, peak a” value with neuropilin-2 (neuropilin-2 alone, 8 μM, monomer, 4°C, 10 mM Tris pH 7.5, 150 mM NaCl) was 3.03 S.

B2: Sema3F (Ig-basic): C-terminal neuropilin binding region of human Sema3F (residues 605-785) with C-terminal human growth hormone fusion (protein)
chain: ANKNAVESVQYGVAGSAAFLECQPRSPQATVKWLFQRDPGDRRREIRAEDRFLRTEQGLLLRALQLSDRGLYSCTATENNFKHVVTRVQLHVLGRDAVHAALFPPLSMSAPPPPGAGPPTPPYQELAQLLAQPEVGLIHQYCQGYWRHVPPSPREAPGAPRSPEPQDQKKPRNRR
modifications: left off: Human Growth Hormone (Hgh), N-terminal, kept
Turning to B2, the “processing state of Sema3F” value in the assay with furin (CHO cells overexpressing furin) is “only the processed form”; in the assay with furin (COS-7 cells, no furin inhibitor), “nearly completely processed”; in the assay with furin (FD11 CHO cells lacking furin activity), “solely the unprocessed form”; with furin (wild-type CHO cells), “a mixture of processed and unprocessed forms”. Also, the “proteolytic processing of Sema3F (fraction processed)” value in the assay with furin (Cos7 cells, no furin inhibitor) is recorded as greater than 95%.
For the molecule GLIHQYCQGYWRHVPPSPREAPGAPRSPEPQDQKKPRNRR (also: disulfide-linked dimer (interchain disulfide)), the IC50 turned out to be 45 nM in [4] and 46 nM in assay [5]. The “stoichiometry N” value in assay [6] is 1 neuropilin-2:C-furSema.

The values above are taken from paper PMC2868107 (Biochemistry, 2010).
